Laboratory results: paper PMC10957407 (Food Chemistry: X, 2024)
≈ marks a conversion by molar mass, not a printed value.

How the values were obtained:
1-D6 = experiment: icELISA with mAb 1-D6; type: binding, Balb/c mice; details: for CR: CR%=IC50 6-GG/IC50 test compound x100%
Outline: (§1)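 Ascites-derived mAbs (caprylic acid–ammonium sulfate purified) from female Balb/c mice immunized with hapten–BSA. Plates coated with hapten–OVA in carbonate buffer (0.5 mol L−1, pH 9.6), blocked with 5% skim milk, washed with PBST, and detected with goat anti-mouse IgG-HRP; reaction stopped with 2 mol L−1 H2SO4. Analyte stocks (1 mg/mL, 70% methanol) were diluted in 10% methanol-PBS. IC50 values were fitted, and cross-reactivity was calculated for capsaicinoids, gingerol derivatives and eight other compounds.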

1-F12 = experiment: icELISA with mAb 1-F12; type: binding, Balb/c mice; details: for CR: CR%=IC50 6-GG/IC50 test compound x100%
Outline: as §1

1-G12 = experiment: icELISA with mAb 1-G12; type: binding, Balb/c mice; details: for CR: CR%=IC50 6-GG/IC50 test compound x100%
Outline: as §1

3-LD3 = experiment: icELISA with mAb 3-LD3; type: binding
5-D8 = experiment: icELISA with mAb 5-D8; type: binding
2-LD2 = experiment: icELISA with mAb 2-LD2; type: binding
6-AT6 = experiment: icELISA with mAb 6-AT6; type: binding
4-AT4 = experiment: icELISA with mAb 4-AT4; type: binding
5-3H1 = experiment: icELISA with mAb 5-3H1; type: binding
[1] = mAb 1-D6, specific evaluation (Table 1, Fig. 3C)
[2] = mAb 1-F12, specific evaluation (Table 1, Fig. 3B)
[3] = mAb 1-G12, specific evaluation (Table 1, Fig. 3D)

**Q.** With `COc1cc(/C=C/C(=O)O)ccc1O` [Ferulic acid] as the molecule, how does the IC50 (1-D6; [1]) read?
**A.** 1.92736 µg/mL (≈ 9.93 µM)

**Q.** What about the CR (1-D6; mAb 1-D6) of the same molecule?
**A.** 3.07%

**Q.** And the CR (1-F12; mAb 1-F12)?
**A.** <12.66%

**Q.** And the CR (1-G12; mAb 1-G12)?
**A.** <14.01%

**Q.** How did the IC50 (3-LD3; coating antigen Hapten 2-OVA) turn out when `CCCCC[C@H](O)CC(=O)CCc1ccc(O)c(OC)c1` [Hapten 6-GG, 6-gingerol] was run?
**A.** 1.82165 µg/mL (≈ 6.19 µM)

**Q.** What about the IC50 (3-LD3; coating antigen Hapten 3-OVA) of the same molecule?
**A.** 2.18232 µg/mL (≈ 7.41 µM)

**Q.** And the IC50 (3-LD3; coating antigen Hapten 4-OVA)?
**A.** 0.27108 µg/mL (≈ 0.921 µM)

**Q.** What about the IC50 (5-D8; coating antigen Hapten 1-OVA) of the same molecule?
**A.** 0.02328 µg/mL (≈ 0.0791 µM)

**Q.** What about the IC50 (5-D8; coating antigen Hapten 2-OVA) of the same molecule?
**A.** >4 µg/mL

**Q.** And the IC50 (5-D8; coating antigen Hapten 3-OVA)?
**A.** >4 µg/mL

**Q.** And the IC50 (5-D8; coating antigen Hapten 4-OVA)?
**A.** 1.03007 µg/mL (≈ 3.5 µM)

**Q.** And the IC50 (5-D8; coating antigen Hapten 5-OVA)?
**A.** 1.03651 µg/mL (≈ 3.52 µM)

**Q.** What about the IC50 (2-LD2; coating antigen Hapten 1-OVA) of the same molecule?
**A.** 0.02479 µg/mL (≈ 0.0842 µM)

**Q.** And the IC50 (2-LD2; coating antigen Hapten 2-OVA)?
**A.** 1.43616 µg/mL (≈ 4.88 µM)

**Q.** And the IC50 (2-LD2; coating antigen Hapten 3-OVA)?
**A.** 0.00178 µg/mL (≈ 0.00605 µM)

**Q.** What about the IC50 (2-LD2; coating antigen Hapten 4-OVA) of the same molecule?
**A.** 0.00101 µg/mL (≈ 0.00343 µM)

**Q.** And the IC50 (1-D6; coating antigen Hapten 1-OVA, mAb 1-D6)?
**A.** 0.05917 µg/mL (≈ 0.201 µM)

**Q.** What about the IC50 (1-D6; coating antigen Hapten 2-OVA, mAb 1-D6) of the same molecule?
**A.** 1.14733 µg/mL (≈ 3.9 µM)

**Q.** And the IC50 (1-D6; coating antigen Hapten 3-OVA, mAb 1-D6)?
**A.** 0.02778 µg/mL (≈ 0.0944 µM)

**Q.** And the IC50 (1-D6; coating antigen Hapten 4-OVA, mAb 1-D6)?
**A.** 0.29753 µg/mL (≈ 1.01 µM)

**Q.** And the IC50 (1-D6; coating antigen Hapten 5-OVA, mAb 1-D6)?
**A.** 0.13286 µg/mL (≈ 0.451 µM)

**Q.** And the IC50 (1-D6; coating antigen Hapten 6-OVA, mAb 1-D6)?
**A.** 0.15056 µg/mL (≈ 0.511 µM)

**Q.** What about the IC50 (1-D6; [1]) of the same molecule?
**A.** 0.05917 µg/mL (≈ 0.201 µM)

**Q.** And the CR (1-D6; mAb 1-D6)?
**A.** 100.00%

**Q.** And the IC50 (6-AT6; coating antigen Hapten 1-OVA)?
**A.** >4 µg/mL

**Q.** What about the IC50 (6-AT6; coating antigen Hapten 2-OVA) of the same molecule?
**A.** >4 µg/mL

**Q.** What about the IC50 (6-AT6; coating antigen Hapten 3-OVA) of the same molecule?
**A.** >4 µg/mL

**Q.** And the IC50 (6-AT6; coating antigen Hapten 4-OVA)?
**A.** >4 µg/mL

**Q.** What about the IC50 (6-AT6; coating antigen Hapten 5-OVA) of the same molecule?
**A.** 0.42562 µg/mL (≈ 1.45 µM)

**Q.** What about the IC50 (6-AT6; coating antigen Hapten 6-OVA) of the same molecule?
**A.** >4 µg/mL

**Q.** What about the IC50 (1-F12; coating antigen Hapten 1-OVA, mAb 1-F12) of the same molecule?
**A.** 0.50623 µg/mL (≈ 1.72 µM)

**Q.** And the IC50 (1-F12; coating antigen Hapten 2-OVA, mAb 1-F12)?
**A.** >4 µg/mL

**Q.** What about the IC50 (1-F12; coating antigen Hapten 3-OVA, mAb 1-F12) of the same molecule?
**A.** >4 µg/mL

**Q.** What about the IC50 (1-F12; coating antigen Hapten 4-OVA, mAb 1-F12) of the same molecule?
**A.** 0.40126 µg/mL (≈ 1.36 µM)

**Q.** And the IC50 (1-F12; coating antigen Hapten 5-OVA, mAb 1-F12 (optimal combination))?
**A.** 0.12283 µg/mL

**Q.** And the IC50 (1-F12; coating antigen Hapten 6-OVA, mAb 1-F12)?
**A.** 0.63169 µg/mL (≈ 2.15 µM)

**Q.** What about the IC50 (1-F12; [2]) of the same molecule?
**A.** 0.50623 µg/mL (≈ 1.72 µM)

**Q.** And the CR (1-F12; mAb 1-F12)?
**A.** 100.00%

**Q.** And the IC50 (4-AT4; coating antigen Hapten 1-OVA)?
**A.** 0.00493 µg/mL (≈ 0.0167 µM)

**Q.** What about the IC50 (4-AT4; coating antigen Hapten 2-OVA) of the same molecule?
**A.** >4 µg/mL

**Q.** And the IC50 (4-AT4; coating antigen Hapten 3-OVA)?
**A.** >4 µg/mL

**Q.** What about the IC50 (4-AT4; coating antigen Hapten 4-OVA) of the same molecule?
**A.** >4 µg/mL

**Q.** What about the IC50 (4-AT4; coating antigen Hapten 5-OVA) of the same molecule?
**A.** 0.48165 µg/mL (≈ 1.64 µM)

**Q.** And the IC50 (1-G12; coating antigen Hapten 1-OVA, mAb 1-G12)?
**A.** 0.56059 µg/mL (≈ 1.9 µM)

**Q.** And the IC50 (1-G12; coating antigen Hapten 2-OVA, mAb 1-G12)?
**A.** >4 µg/mL

**Q.** What about the IC50 (1-G12; coating antigen Hapten 3-OVA, mAb 1-G12) of the same molecule?
**A.** >4 µg/mL

**Q.** What about the IC50 (1-G12; coating antigen Hapten 4-OVA, mAb 1-G12) of the same molecule?
**A.** 0.41084 µg/mL (≈ 1.4 µM)

**Q.** And the IC50 (1-G12; coating antigen Hapten 5-OVA, mAb 1-G12)?
**A.** 0.19553 µg/mL (≈ 0.664 µM)

**Q.** What about the IC50 (1-G12; coating antigen Hapten 6-OVA, mAb 1-G12) of the same molecule?
**A.** 0.28444 µg/mL (≈ 0.966 µM)

**Q.** And the IC50 (1-G12; [3])?
**A.** 0.56059 µg/mL (≈ 1.9 µM)

**Q.** And the CR (1-G12; mAb 1-G12)?
**A.** 100.00%

**Q.** And the IC50 (5-3H1; coating antigen Hapten 1-OVA)?
**A.** 0.03897 µg/mL (≈ 0.132 µM)

**Q.** What about the IC50 (5-3H1; coating antigen Hapten 2-OVA) of the same molecule?
**A.** >4 µg/mL

**Q.** And the IC50 (5-3H1; coating antigen Hapten 3-OVA)?
**A.** >4 µg/mL

**Q.** What about the IC50 (5-3H1; coating antigen Hapten 4-OVA) of the same molecule?
**A.** 1.06282 µg/mL (≈ 3.61 µM)

**Q.** What about the IC50 (5-3H1; coating antigen Hapten 5-OVA) of the same molecule?
**A.** 0.67041 µg/mL (≈ 2.28 µM)

**Q.** Which IC50 (1-D6; [1]) does the source give for `COc1ccc(/C=C/C(=O)O)cc1O` [IsoFerulic acid] here?
**A.** 2.12807 µg/mL (≈ 11 µM)

**Q.** And the CR (1-D6; mAb 1-D6)?
**A.** 2.78%

**Q.** And the IC50 (1-F12; [2])?
**A.** >4 µg/mL

**Q.** And the CR (1-F12; mAb 1-F12)?
**A.** <12.66%

**Q.** And the IC50 (1-G12; [3])?
**A.** >4 µg/mL

**Q.** What about the CR (1-G12; mAb 1-G12) of the same molecule?
**A.** <14.01%

**Q.** For `COc1cc(/C=C/C(=O)O)ccc1O` [Trans-Ferulic acid], which IC50 (1-D6; [1]) is on record?
**A.** >4 µg/mL

**Q.** What about the CR (1-D6; mAb 1-D6) of the same molecule?
**A.** <1.48%

**Q.** What about the IC50 (1-F12; [2]) of the same molecule?
**A.** >4 µg/mL

**Q.** What about the CR (1-F12; mAb 1-F12) of the same molecule?
**A.** <12.66%

**Q.** And the IC50 (1-G12; [3])?
**A.** >4 µg/mL

**Q.** And the CR (1-G12; mAb 1-G12)?
**A.** <14.01%

**Q.** Which results are given for `COc1cc(C(=O)O)ccc1O` [Vanillic acid]?
**A.** IC50 (1-D6; [1]): 1.7172 µg/mL (≈ 10.2 µM); CR (1-D6; mAb 1-D6): 3.45%; IC50 (1-F12; [2]): >4 µg/mL; CR (1-F12; mAb 1-F12): <12.66%; IC50 (1-G12; [3]): >4 µg/mL; CR (1-G12; mAb 1-G12): <14.01%

**Q.** Which results are given for `COc1cc(C=O)ccc1O` [Vanillin]?
**A.** IC50 (1-D6; [1]): 1.98161 µg/mL (≈ 13 µM); CR (1-D6; mAb 1-D6): 2.99%; IC50 (1-F12; [2]): >4 µg/mL; CR (1-F12; mAb 1-F12): <12.66%; IC50 (1-G12; [3]): >4 µg/mL; CR (1-G12; mAb 1-G12): <14.01%
